Assay outcomes (PubChem BioAssay)
A selection: hits, their analogues and other compounds. The true share with any hit is near 1.7%.
Pemphigus Ab inh: inhibitors of pemphigus antibody binding to DSG3, primary screen, biochemical, bead-based, flow cytometry, scFv-GFP; Desmoglein-3 (Homo sapiens), P32926; DSG3-coupled beads, scFv-anti-DSG3-GFP binding; stronger effect = lower value; binding (percent of control), % at 10 µM; actives 0.48% (n = 310,000);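 active = binding more than 3 SD below its plate's average and above zero; inconclusive = below that plate limit but binding exactly zero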;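 note: hits lower antibody fragment binding to DSG3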
Efflux pump inh: inhibitors of Candida efflux pumps in yeast, primary screen, S. cerevisiae, Nile Red, multiplex | inhibition, % at 10 µM | S. cerevisiae Candida pump triplex | actives 0.44% (n = 330,000);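 active = plate passing quality check with inhibition over a set limit, or well fluorescence over plate mean plus 4 SD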;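 note: Nile Red retained in pooled yeast measured as flow cytometry median fluorescence; higher means more Nile Red kept so more efflux inhibition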
Arrestin-AP2 inh: inhibitors of beta-arrestin/AP2 binding, primary screen, biochemical, GPCR trafficking, flow cytometry; beta-arrestin 1 C-terminal peptide binding to AP2 beta2-adaptin appendage (human); FITC-arrestin peptide / GST-AP2 beads; AP2 beta2 appendage carries R879A mutation; inhibition, % at 10 µM; actives 0.31% (n = 340,000);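 active = inhibition above a set limit, near 3 SD of compounds lacking own fluorescence, cut at about 54% in these data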
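Test system: GST-tagged AP2 beta2-adaptin appendage (R879A) on 4 µm glutathione beads; also added: fluorescein-tagged arrestin peptide at 50 nM final; timing: 12 min plus 1 h, RT; signal: flow cytometry, FL1 (488/535 nm); read-out: percent drop in bead-associated FITC signal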
Neddylation inh: inhibitors of cullin neddylation, primary screen, biochemical, TR-FRET, uHTS, NAE and Ubc12; actives 0.58% (n = 360,000); inhibition, % at 25 µM; NEDD8-conjugating enzyme Ubc12 (Homo sapiens) + NEDD8-activating enzyme E1 regulatory …; in the data active = inhibition above about 36%
Neddyl inh conf: blockade of NEDD8 conjugation to cullin – biochemical, TR-FRET, single concentration, confirmation; calls only at 25 µM; AID 652217, 2013; shares compounds with Neddylation inh; actives 13% (n = 1,800); TR-FRET cullin neddylation biochemical assay; in the data active = inhibition above about 40%;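 note: neddylation substrate is the cullin 1 ring ligase complex with SKP2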
Hits are given with their value; - = inactive; ? = inconclusive; . = not tested or not shown; + = active, no number; ! = not confirmed by another sample.

SMILES | Pemphigus Ab inh | Efflux pump inh | Arrestin-AP2 inh | Neddylation inh | Neddyl inh conf
CC(C)CC[n+]1ccn(-c2nc3ccccc3nc2[N-]S(=O)(=O)c2ccc(Cl)cc2)c1 | - | - | - | 39 | -
CCOC(=O)c1ccc(Nc2ncnc3ccc(C)cc23)cc1 | . | - | - | . | .
CCOC(=O)c1ccc(CNC(=O)c2cc(COc3ccccc3SC)on2)o1 | - | - | - | - | .
COc1ccc(C=O)cc1CSc1ccccn1 | - | - | - | - | .
Cc1ccc(OCCNC(=O)c2ccc3ccccc3n2)cc1 | - | - | - | - | .
c1ccc2c(c1)CCN(c1ncnc3nc[nH]c13)C2 | - | - | - | - | .
CC(=O)Oc1ccc2nc(/C=C/c3ccc(C=O)cc3)oc(=O)c2c1 | - | - | - | - | .
COc1cc(/C=C/C(=O)NCCN2CCOCC2)cc(OC)c1OC | . | - | - | 44.0 | -
C=CCn1c(N2CCN(c3ccc(OC)cc3)CC2)nc2c1c(=O)n(C)c(=O)n2C | - | - | - | - | .
O=[N+]([O-])c1ccc(O)c(C2CCCCC2)c1 | - | . | - | - | .
CN1CCc2c(sc3c2C(=O)NC(c2ccccn2)N3)C1 (centres undefined) | . | - | - | 48 | .
CC(=O)c1ccc(NC(=O)CSc2ccc(-c3ccc4c(c3)OCO4)nn2)cc1 | - | - | - | - | .
O=C(Nc1ccc(Cl)cc1)C1Cc2c(-c3ccccc3Oc3ccccc3)ccnc2O1 (centres undefined) | . | . | . | - | .
Cn1c2ccccc2c2cc(/C=C(\NC(=O)c3ccccc3)C(=O)O)ccc21 | - | - | - | - | .
COc1ccc(-c2ccc3nnc(SCC(=O)N4CCCC4)n3n2)cc1 | - | - | - | 55.9 | .
O=C(c1nc2nc(-c3ccc(Cl)cc3)cc(C(F)(F)F)n2n1)N1CCOCC1 | . | - | - | 41.2 | -
COc1ccccc1N1CCN(C(=O)c2cc3c(=O)n4cccc(C)c4nc3s2)CC1 | - | - | - | 49.1 | +
O=C(OCC(=O)N1CCOCC1)c1ccc(Br)cc1 | - | - | - | - | .
CCOC(=O)C1CCN(C(=O)COc2ccc3c(C)cc(=O)oc3c2)CC1 | - | - | - | 42 | -
Cc1cc(CNC(=S)Nc2cccc(Cl)c2Cl)nn1C | - | - | - | - | .
O=C(O)C1Nc2c(C(=O)N3CCOCC3)cccc2C2C=CCC12 (centres undefined) | - | - | - | - | .
CCc1ccc2nc(N3CCN(C)CC3)c(C#N)cc2c1 | - | - | - | 43 | -
CC(=O)CC(=O)Nc1ncccn1 | - | - | - | - | .
c1coc(C2Nc3ccccc3C3OCCC23)c1 (centres undefined) | . | - | - | 40.1 | -
COc1ccc(C2CC(c3ccc(OC)cc3)n3nc(NC(=O)c4ccco4)nc3N2)cc1 (centres undefined) | - | - | - | 38.8 | -
SMILES | Pemphigus Ab inh | Efflux pump inh | Arrestin-AP2 inh | Neddylation inh | Neddyl inh conf
N#Cc1cn(-c2ccccc2)nc1-c1ccc2c(c1)OCCO2 | -0.9 | - | - | - | .
Cc1ccccc1CC(=O)Nc1ccc2c(C)cc(=O)oc2c1 | - | - | - | 44 | -
NC(=O)CSc1nnc2ccc(-c3ccc(Cl)cc3)nn12 | - | - | - | 42.1 | -
CCOC(=O)c1cccc(Nc2ncnc3ccc(C)cc23)c1 | - | - | - | 40 | -
CCOC(=O)c1cc(-c2ccc(/C=C3/C(=O)N(c4ccc(C(=O)O)cc4)N=C3C)o2)ccc1Cl | 63 | - | - | - | .
COC(=O)c1ccc(C(=O)OC)c(NC(=O)/C=C/C(=O)O)c1 | - | - | - | 44.2 | -
CC1(C(=O)NCc2ccc(F)c(F)c2)Cc2c(-c3ccccc3)ccnc2O1 (centres undefined) | . | . | . | - | .
CCOc1nc(NC2CCCC2)nc(N2CCC(C)CC2)n1 | - | - | - | - | .
CCCCC(=O)NC(=S)NNC(=O)c1ccc(OC)cc1 | - | - | - | - | .
CC1Cc2ccccc2N1c1ncnc2nc[nH]c12 (centres undefined) | - | - | - | 66.2 | .
